# Where “and” joins values, the source holds several entries; their conditions need not be identical. Equal entries are not always repeated.
# Key:
# Candida albicans [1] = assay: In vitro antifungal activity against Candida albicans CY 1002; format: functional, organism-based
# Chitin synthase 1 = Chitin synthase 1 (Candida albicans, UniProt P23316); assay: Inhibitory of Candida albicans chitin synthase 1
# Cryptococcus neoformans [2] = assay: In vitro antifungal activity of compound was tested against Cryptococcus neoformans CY 1057
# Mus musculus [3] = assay: In vivo antifungal activity was evaluated in target organ kidney assay (TOKA) in mice infected with Candida albicans CY 10025 X 10e5 cell after intravenous administration of compound at 5 mg/kg; format: functional
# In short: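 Systemic candidiasis in mice, target organ kidney assay: infection with 5 × 10^5 cells/mouse, compound given iv at 0, 2 and 4 h post-infection in 5% DMSO-5% PEG300-30% HPCD. Kidney CFU counted; T/C = treated CFU/control CFU × 100.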
# Aspergillus fumigatus = assay: In vitro antifungal activity of compound was tested against Aspergillus fumigatus CF1003
# Candida albicans [4] = assay: In vitro antifungal activity against Candida albicans CY 3003; format: functional, organism-based
# Pichia kudriavzevii = assay: In vitro antifungal activity against Candida krusei CY 1191; format: functional, organism-based
# Candida tropicalis = assay: In vitro antifungal activity of compound was tested against Candida tropicalis CY 1038; format: functional, organism-based
# Candida albicans [5] = assay: In vitro antifungal activity against Candida albicans CY 1003; format: functional, organism-based
# Candida parapsilosis = assay: In vitro antifungal activity of compound was tested against Candida parapsilosis CY 1028; format: functional, organism-based; details: Lodderomyces parapsilosis
# Candida albicans [6] = assay: In vitro antifungal activity against Candida albicans CY 1124; format: functional, organism-based
# Nakaseomyces glabratus = assay: In vitro antifungal activity against Candida glabrata CY 1014; format: functional, organism-based
# Cryptococcus neoformans [7] = assay: In vitro antifungal activity of compound was tested against Cryptococcus neoformans CY 1059
# Mus musculus [8] = assay: In vivo antifungal activity was evaluated in target organ kidney assay (TOKA) in mice infected with Candida albicans CY 10025 X 10e5 cell after intravenous administration of compound at 1 mg/kg; format: functional
# In short: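 Systemic candidiasis in mice, infected with C. albicans CY1002 at 5 × 10^5 cells/mouse. Dosed iv at 0, 2 and 4 h after infection: 5 mg/kg in 5% DMSO 5% PEG300-30% HPCD, comparator azole at 1 mg/kg. Kidney CFU counted; T/C = treated CFU/control CFU × 100.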
# Candida albicans [9] = assay: In vitro antifungal activity against […] CY 1057; format: functional, organism-based
# Candida albicans [10] = assay: In vitro antifungal activity against Aspergillus fumigatus CF 1003; format: functional, organism-based
# Sequence of Chitin synthase 1 (P23316 whole entry): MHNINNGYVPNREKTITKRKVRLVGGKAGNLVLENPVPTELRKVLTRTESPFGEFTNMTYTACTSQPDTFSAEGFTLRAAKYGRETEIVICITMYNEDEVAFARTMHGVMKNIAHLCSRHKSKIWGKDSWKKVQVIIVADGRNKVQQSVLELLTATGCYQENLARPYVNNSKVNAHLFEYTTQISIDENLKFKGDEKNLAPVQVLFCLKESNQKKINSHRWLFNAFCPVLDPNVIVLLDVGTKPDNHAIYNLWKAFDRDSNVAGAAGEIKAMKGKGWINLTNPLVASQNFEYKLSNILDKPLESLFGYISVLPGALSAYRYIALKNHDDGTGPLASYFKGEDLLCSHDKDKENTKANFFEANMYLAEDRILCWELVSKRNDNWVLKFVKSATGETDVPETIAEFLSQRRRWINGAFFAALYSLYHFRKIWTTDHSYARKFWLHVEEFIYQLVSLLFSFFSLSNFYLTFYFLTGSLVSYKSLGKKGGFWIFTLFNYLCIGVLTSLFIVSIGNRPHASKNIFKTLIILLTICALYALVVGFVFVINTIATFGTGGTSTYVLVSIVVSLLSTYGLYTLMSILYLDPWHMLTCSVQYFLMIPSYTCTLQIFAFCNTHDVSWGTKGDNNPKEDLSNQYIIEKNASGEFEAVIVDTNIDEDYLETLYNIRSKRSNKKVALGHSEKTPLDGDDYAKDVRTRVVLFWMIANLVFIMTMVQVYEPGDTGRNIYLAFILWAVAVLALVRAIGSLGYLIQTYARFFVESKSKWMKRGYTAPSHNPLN
Compound,IC50 (Candida albicans [1]),IC50 (Chitin synthase 1),further results
CC(C)(C)C#C/C=C/CNc1cccc2nc(O)ccc12,3.3 µg/mL,71.3 nM and 70 nM,
CCCCN(C/C=C/C#CC(C)(C)C)c1cccc2c1CCC(=O)N2,> 200 µg/mL,0.35 nM,
CN(CC#CC#CC(C)(C)O)c1cccc2c1CCC(=O)N2,> 200 µg/mL,213 nM,
CC(C)(C)C#C/C=C/CNc1cccc2oc(=O)ccc12,,12000 nM,
CN(CC#CC#Cc1ccccc1)c1cccc2c1CCC(=O)N2,> 200 µg/mL,13700 nM,
CC(C)(C)C#C/C=C/CN(Cc1ccccc1)c1cccc2c1CCC(=O)N2,> 200 µg/mL,54 nM,
CN(CC#CC#CC(C)(C)C)c1cccc2c1CC(O)C(=O)N2 (stereo not drawn),0.13 µg/mL,3 nM,IC50 (Cryptococcus neoformans [2]): > 200 µg/mL; T/C (Mus musculus [3]): 39%; IC50 (Aspergillus fumigatus): 82 µg/mL
CCOP(=O)(OCC)OC1Cc2c(cccc2N(C)CC#CC#CC(C)(C)C)NC1=O (stereo not drawn),2.1 µg/mL,0.76 nM,IC50 (Cryptococcus neoformans [2]): 0.23 µg/mL; IC50 (Aspergillus fumigatus): 21 µg/mL
COC(C)(C)C#CC#CCN(C)c1cccc2c1CCC(=O)N2,3.5 µg/mL,1030 nM,
CC(C)(C)CCCCCNc1cccc2[nH]c(=O)ccc12,,> 350000 nM,
CC(C)(C)C#C/C=C/CN(c1cccc2c1CCC(=O)N2)S(C)(=O)=O,> 200 µg/mL,391 nM,
CN(CC#CC#CC(C)(C)C)c1cccc2c1CC(N)C(=O)N2 (stereo not drawn),20 µg/mL,12.3 nM,IC50 (Cryptococcus neoformans [2]): 15 µg/mL; T/C (Mus musculus [3]): 23%; IC50 (Aspergillus fumigatus): 35 µg/mL
CC(C)[C@@H](N)C(=O)OC1Cc2c(cccc2N(C)CC#CC#CC(C)(C)C)NC1=O (stereo partly drawn),1.3 µg/mL,14.9 nM,IC50 (Cryptococcus neoformans [2]): 16 µg/mL; T/C (Mus musculus [3]): 15%; IC50 (Aspergillus fumigatus): 19 µg/mL
CC(=O)Nc1cccc(NC/C=C/C#CC(C)(C)C)c1,,1000 nM,
CC(C)(C)C#C/C=C/CNCc1ccc(O)nc1,,211000 nM,
CC(C)(C)C#C/C=C/CNc1cccc2c1CCC(=O)N2,> 200 µg/mL,70.9 nM,

Compound,IC50 (Candida albicans [1]),IC50 (Chitin synthase 1),further results
CCC#CC#CCN(C)c1cccc2c1CCC(=O)N2,200 µg/mL,7.88 nM,
CC(C)N(C/C=C/C#CC(C)(C)C)c1cccc2c1CCC(=O)N2,> 200 µg/mL,1.23 nM,
CN(C/C=C/C#CC(C)(C)C)c1cccc2c1CCC(=O)N2,0.19 µg/mL,2.77 nM,
CN(CCCC#CC(C)(C)C)c1cccc2c1CCC(=O)N2,> 200 µg/mL,8.95 nM,
CCCCCN(C/C=C/C#CC(C)(C)C)c1cccc2c1CCC(=O)N2,> 200 µg/mL,1.1 nM,
CN(CC#CC#CC(C)(C)C)c1cccc2c1CCC(=O)N2,0.07 µg/mL,0.14 nM,IC50 (Candida albicans [4]): 0.09 µg/mL; IC50 (Pichia kudriavzevii): 0.31 µg/mL; IC50 (Candida tropicalis): 0.07 µg/mL; IC50 (Candida albicans [5]): 0.1 µg/mL; IC50 (Candida parapsilosis): 0.5 µg/mL; T/C (Mus musculus [3]): 34%; IC50 (Candida albicans [6]): 0.17 µg/mL; IC50 (Nakaseomyces glabratus): 0.47 µg/mL; IC50 (Aspergillus fumigatus): 43 µg/mL; IC50 (Cryptococcus neoformans [7]): > 200 µg/mL
CCCN(C/C=C/C#CC(C)(C)C)c1cccc2c1CCC(=O)N2,> 200 µg/mL,0.68 nM,
CCN(C/C=C/C#CC(C)(C)C)c1cccc2c1CCC(=O)N2,0.27 µg/mL,0.9 nM,
Cn1c(=O)ccc2c(NC/C=C/C#CC(C)(C)C)cccc21,,16000 nM,
CN(C/C=C\C#CC(C)(C)C)c1cccc2c1CCC(=O)N2,95 µg/mL,13.2 nM,
CC(=O)N(C/C=C/C#CC(C)(C)C)c1cccc2c1CCC(=O)N2,> 200 µg/mL,775 nM,
CC(C)(C)C#C/C=C/CNc1cccc2ncccc12,,4500 nM,
CN(Cc1ccc(C#CC(C)(C)C)cc1)c1cccc2c1CCC(=O)N2,> 200 µg/mL,7.22 nM,
OC(Cn1cncn1)(Cn1cncn1)c1ccc(F)cc1F [FLUCONAZOLE],1.2 µg/mL,,T/C (Mus musculus [8]): 38%; IC50 (Candida albicans [9]): 3.4 µg/mL; IC50 (Candida albicans [10]): 50 µg/mL
C[C@@H]([C@H](N)C(=O)N[C@H](C(=O)O)[C@H]1O[C@@H](n2ccc(=O)[nH]c2=O)[C@H](O)[C@@H]1O)[C@H](O)c1ccc(O)cn1 [NIKKOMYCIN],12 µg/mL,3200 nM,IC50 (Candida albicans [4]): 7 µg/mL; IC50 (Pichia kudriavzevii): > 200 µg/mL; IC50 (Candida tropicalis): 73 µg/mL; IC50 (Candida albicans [5]): 81 µg/mL; IC50 (Candida parapsilosis): 13 µg/mL; IC50 (Candida albicans [6]): 15 µg/mL; IC50 (Nakaseomyces glabratus): > 200 µg/mL; IC50 (Aspergillus fumigatus): 11 µg/mL; IC50 (Cryptococcus neoformans [7]): > 200 µg/mL
